Assay results from article PMC4242840 (The Journal of Cell Biology, 2014).
“Also recorded” adds a separate entry of the source.

Tests used:
HIS6-Rsa4 WD40 domain = target: T1, HIS6-Rsa4 WD40 domain (S. cerevisiae, UniProt P25382 112-515); assay: pull-down
T1 sequence: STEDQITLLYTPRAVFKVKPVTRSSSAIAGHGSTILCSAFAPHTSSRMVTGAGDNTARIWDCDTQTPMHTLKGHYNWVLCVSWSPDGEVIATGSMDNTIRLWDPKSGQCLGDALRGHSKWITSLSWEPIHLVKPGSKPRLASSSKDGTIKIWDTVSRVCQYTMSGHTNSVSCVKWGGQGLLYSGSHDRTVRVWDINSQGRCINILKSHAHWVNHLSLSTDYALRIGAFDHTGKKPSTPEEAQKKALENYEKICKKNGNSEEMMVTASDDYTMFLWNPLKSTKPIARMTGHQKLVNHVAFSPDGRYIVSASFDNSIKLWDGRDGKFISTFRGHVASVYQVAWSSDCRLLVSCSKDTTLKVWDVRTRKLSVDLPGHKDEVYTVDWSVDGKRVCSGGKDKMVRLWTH

[1] = target: T2, HIS6-TEV-Rsa4 full-length (S. cerevisiae, UniProt P25382 1-515); assay: pull-down
T2 sequence: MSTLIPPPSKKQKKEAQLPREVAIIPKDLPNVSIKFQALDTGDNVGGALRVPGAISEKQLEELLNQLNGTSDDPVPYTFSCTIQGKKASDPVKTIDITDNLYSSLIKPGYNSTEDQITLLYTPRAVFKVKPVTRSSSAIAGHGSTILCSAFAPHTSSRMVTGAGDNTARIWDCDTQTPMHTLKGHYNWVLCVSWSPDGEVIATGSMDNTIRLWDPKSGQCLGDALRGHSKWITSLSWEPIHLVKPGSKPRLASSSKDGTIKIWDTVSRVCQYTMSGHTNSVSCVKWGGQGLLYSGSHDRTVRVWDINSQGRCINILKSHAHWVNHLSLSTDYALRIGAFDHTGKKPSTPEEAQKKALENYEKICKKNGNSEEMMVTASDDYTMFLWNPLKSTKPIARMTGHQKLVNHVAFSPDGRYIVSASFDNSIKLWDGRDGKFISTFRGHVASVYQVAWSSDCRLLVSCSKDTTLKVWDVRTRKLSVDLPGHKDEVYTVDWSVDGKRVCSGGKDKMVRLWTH

[2] = tested on: Nsa2 shuffle strain (nsa2Δ); assay: complementation of nsa2Δ; format: cell-based, Saccharomyces cerevisiae; conditions: SDC+FOA, 30°C, 2 or 3 d
wild-type yeast growth = assay: dominant-negative phenotype upon GAL overexpression in wild-type yeast; format: cell-based, Saccharomyces cerevisiae; conditions: GAL promoter, galactose medium, 30°C, 2 or 3 d
[3] = tested on: 60S subunit production / pre-60S composition; assay: pulse-chase labeling with affinity purification of Rpl25; format: cell-based, Saccharomyces cerevisiae
Summary of the method: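 Strain DS1-2b carried an amber-suppressor tRNA/synthetase plasmid and a GAL plasmid co-expressing 2×HA-TAG-Rpl25-FTpA with wild-type or Y90A Nsa2. After 60 min galactose induction, O-methyl-tyrosine was added as a 7 min pulse, followed by a 20 min chase with tetracycline and glucose. Rpl25 was TAP-purified, run on SDS-PAGE with Coomassie staining, and bands were identified by mass spectrometry.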

pre-60S particles [4] = assay: association with pre-60S particles; format: cell-based, Saccharomyces cerevisiae
Summary of the method: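 Wild-type yeast expressed plasmid-borne NSA2-FTpA or nsa2 Y90A-FTpA. Cells were treated with cycloheximide for 15 min and lysed with glass beads. Whole-cell lysates were fractionated on 10–50% sucrose gradients (16 h, 27,000 rpm, 0.4 ml fractions), and fractions were probed by Western blot with anti-ProtA to detect tagged Nsa2.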

[5] = tested on: 60S subunit formation and nuclear export; assay: 60S biogenesis/export upon overexpression; format: cell-based, Saccharomyces cerevisiae; conditions: galactose-containing medium, 6 h (nsa2) or 8 h (rsa4)
Summary of the method: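 Wild-type yeast carried plasmids for the 60S reporter Rpl25-EGFP and mRFP-Nop1, plus 2μ GAL-driven NSA2 alleles. Cells were shifted to galactose medium for 6 h (Nsa2), washed in water and imaged at room temperature (100× oil objective, EGFP/Cy3 filters). For profiles, cells were treated with cycloheximide for 15 min, lysed with glass beads and run on 10–50% sucrose gradients (16 h, 27,000 rpm), recorded at 254 nm.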

[6] = tested on: 25S rRNA helices H89, H90, H42; assay: UV cross-linking and analysis of cDNA; format: binding, Saccharomyces cerevisiae; conditions: in vivo UV cross-linking, % of hits
Summary of the method: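 Yeast culture was UV-irradiated to cross-link protein to RNA, then lysed with zirconia beads. Nsa2-His-TEV-ProtA was bound to IgG-Sepharose and eluted with TEV. The eluate was RNase-treated and denatured, and Nsa2 was repurified on Ni-NTA under denaturing conditions. Cross-linked RNA was ligated to 3′ and 5′ DNA linkers and sequenced; hits were mapped to rRNA helices.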

[7] = target: T3, Rsa4 β-propeller (Rsa4Δ136) (S. cerevisiae, UniProt P25382 137-515); assay: ITC
T3 sequence: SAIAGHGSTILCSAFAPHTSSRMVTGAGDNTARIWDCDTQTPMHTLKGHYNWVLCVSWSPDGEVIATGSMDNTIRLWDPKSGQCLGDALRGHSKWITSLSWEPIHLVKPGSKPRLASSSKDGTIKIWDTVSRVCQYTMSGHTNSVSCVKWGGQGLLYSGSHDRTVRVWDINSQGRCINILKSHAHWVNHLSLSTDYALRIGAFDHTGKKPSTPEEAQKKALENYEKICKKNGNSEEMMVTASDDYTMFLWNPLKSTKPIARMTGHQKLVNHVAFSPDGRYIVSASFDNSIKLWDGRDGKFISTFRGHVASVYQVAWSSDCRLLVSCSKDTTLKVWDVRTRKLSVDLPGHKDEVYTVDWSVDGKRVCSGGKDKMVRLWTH

pre-60S particles [8] = assay: affinity purification of Rpl5-FTpA constructs; format: cell-based, Saccharomyces cerevisiae; conditions: Flag-TEV-ProtA bait
Summary of the method: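 Rpl5 variants tagged with Flag-TEV-ProtA were purified from a 2-liter yeast culture pellet. Steps: IgG-Sepharose 90 min, TEV elution 120 min, FLAG beads 45 min, FLAG-peptide elution. Eluates were run alongside pre-60S particles purified via Nsa2-FTpA and FTpA-Rsa4, then analysed by SDS-PAGE and Western blot.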

GDALPTYLLDREQ (domain or fragment) [MBP-Nsa2 84–96 aa]
binding result (HIS6-Rsa4 WD40 domain): binds

B1: MBP-Nsa2 (natural protein)
chain: MPQNDYIERHIKQHGKRLDHEERKRKREARESHKISERAQKLTGWKGKQFAKKRYAEKVSMRKKIKAHEQSKVKGSSKPLDTDGDALPTYLLDREQNNTAKAISSSIKQKRLEKADKFSVPLPKVRGISEEEMFKVIKTGKSRSKSWKRMITKHTFVGEGFTRRPVKMERIIRPSALRQKKANVTHPELGVTVFLPILAVKKNPQSPMYTQLGVLTKGTIIEVNVSELGMVTAGGKVVWGKYAQVTNEPDRDGCVNAVLLV
binding result [1]: binds

B2: nsa2 Y90F: Nsa2 with tyrosine 90 mutated to phenylalanine (protein)
chain: MPQNDYIERHIKQHGKRLDHEERKRKREARESHKISERAQKLTGWKGKQFAKKRYAEKVSMRKKIKAHEQSKVKGSSKPLDTDGDALPTFLLDREQNNTAKAISSSIKQKRLEKADKFSVPLPKVRGISEEEMFKVIKTGKSRSKSWKRMITKHTFVGEGFTRRPVKMERIIRPSALRQKKANVTHPELGVTVFLPILAVKKNPQSPMYTQLGVLTKGTIIEVNVSELGMVTAGGKVVWGKYAQVTNEPDRDGCVNAVLLV
modifications: left off: MBP, N-terminal, kept
growth / viability (complementation) [2]: normal growth

B3: nsa2 Y90A: Nsa2 with tyrosine 90 mutated to alanine (protein)
chain: MPQNDYIERHIKQHGKRLDHEERKRKREARESHKISERAQKLTGWKGKQFAKKRYAEKVSMRKKIKAHEQSKVKGSSKPLDTDGDALPTALLDREQNNTAKAISSSIKQKRLEKADKFSVPLPKVRGISEEEMFKVIKTGKSRSKSWKRMITKHTFVGEGFTRRPVKMERIIRPSALRQKKANVTHPELGVTVFLPILAVKKNPQSPMYTQLGVLTKGTIIEVNVSELGMVTAGGKVVWGKYAQVTNEPDRDGCVNAVLLV
modifications: left off: MBP, N-terminal, kept
dominant-negative phenotype upon overexpression (wild-type yeast growth): dominant lethal
dominant-negative phenotype upon overexpression (wild-type yeast growth; listed as Nsa2 Y90A): strong dominant-lethal phenotype
60S production in pulse-chase ([3]; 60-min galactose induction, 7 min Ome-Tyr pulse, 20 min chase): arrests 60S biogenesis
enrichment of methyl-transferases Spb1 and Nop2 ([3]; arrested preribosomal intermediate, HA-Rpl25-Flag-ProtA purification): strongly enriched
association with pre-60S particles (pre-60S particles [4]; 10–50% sucrose gradient, anti-ProtA Western blot): still associated with pre-60S particles; also recorded: efficiently assembled into preribosomes
replacement of endogenous Nsa2 in preribosomes (pre-60S particles [4]; upon overexpression): replacement of endogenous Nsa2 within the preribosomes
effect of overexpression on 60S biogenesis / export [5]: defect in 60S subunit export
effect of overexpression on 60S biogenesis / export ([5]; listed as Nsa2 Y90A): specific block in nuclear export and formation of 60S subunits
growth / viability (complementation) [2]: nonviable

B4: Nsa2-His6-TEV-ProtA: Nsa2 tagged with His6-TEV-ProtA used for CRAC (protein, UniProt P40078 1-261, looked up)
Ribosome biogenesis protein …: MPQNDYIERHIKQHGKRLDHEERKRKREARESHKISERAQKLTGWKGKQFAKKRYAEKVSMRKKIKAHEQSKVKGSSKPLDTDGDALPTYLLDREQNNTAKAISSSIKQKRLEKADKFSVPLPKVRGISEEEMFKVIKTGKSRSKSWKRMITKHTFVGEGFTRRPVKMERIIRPSALRQKKANVTHPELGVTVFLPILAVKKNPQSPMYTQLGVLTKGTIIEVNVSELGMVTAGGKVVWGKYAQVTNEPDRDGCVNAVLLV
modifications: His6-TEV-ProtA tag
CRAC hits on H42 ([6]; rRNA helix H42): 15%
CRAC hits on H89 ([6]; rRNA helix H89): 60%
CRAC hits on H90 ([6]; rRNA helix H90): 25%

B5: MBP-Nsa2 Y90F (natural protein)
chain: MPQNDYIERHIKQHGKRLDHEERKRKREARESHKISERAQKLTGWKGKQFAKKRYAEKVSMRKKIKAHEQSKVKGSSKPLDTDGDALPTFLLDREQNNTAKAISSSIKQKRLEKADKFSVPLPKVRGISEEEMFKVIKTGKSRSKSWKRMITKHTFVGEGFTRRPVKMERIIRPSALRQKKANVTHPELGVTVFLPILAVKKNPQSPMYTQLGVLTKGTIIEVNVSELGMVTAGGKVVWGKYAQVTNEPDRDGCVNAVLLV
binding result [1]: binds

DALPTYLLDRE [Nsa2 peptide (85–95 aa, DALPTYLLDRE)]
binding result [7]: binds

B6: wild-type Rpl5: ribosomal protein Rpl5 (uL18), wild type (protein)
chain: MAFQKDAKSSAYSSRFQTPFRRRREGKTDYYQRKRLVTQHKAKYNTPKYRLVVRFTNKDIICQIISSTITGDVVLAAAYSHELPRYGITHGLTNWAAAYATGLLIARRTLQKLGLDETYKGVEEVEGEYELTEAVEDGPRPFKVFLDIGLQRTTTGARVFGALKGASDGGLYVPHSENRFPGWDFETEEIDPELLRSYIFGGHVSQYMEELADDDEERFSELFKGYLADDIDADSLEDIYTSAHEAIRADPAFKPTEKKFTKEQYAAESKKYRQTKLSKEERAARVAAKIAALAGQQ
co-purified particles / Syo1 (pre-60S particles [8]): only recovered mature 60S subunits, plus Syo1
